Measured values from different studies.
Lines come from different studies, so protocols differ.

SMILES	host	sample	route	dose	setting	measurement	result
C=CC(=O)N1CC2CC(n3nc(-c4ccc(C(=O)Nc5ccccn5)cc4)c4c(N)ncnc43)CC2C1 (centres unmarked)	SCID mouse	plasma	oral	1 mg/kg		Cmax	61.8 ng/mL
CCNCCCNC/C=C\CNCCCNCC	human	plasma	intravenous	50 mg	patients, infusion	Vd	2.12 L/kg
CC(C)(Sc1ccncc1-c1ccc(C#N)c2ccccc12)C(=O)O	male human	plasma	oral	20 mg	single dose, fasted, healthy volunteers	Vd/F	328 L
COc1ccc([C@@H]2CN(C(=O)[C@@H](O)CO)C[C@@]2(C)[C@@H](C)O)cc1OC1CN(c2ccc(C)cn2)C1	human	plasma	oral	1.5 mg	single dose, healthy volunteers	Vd/F	55.7 L
Cc1cc(Nc2cc(N3CCN(C)CC3)nc(/C=C/c3ccccc3)n2)n[nH]1	human	plasma	oral	60 mg/m²	multiple doses, patients	Vd/F	699 L
Cc1nc(-c2cnc(NC(C)C)n(C)c2=O)ccc1Oc1ccnc(-c2cnn(C)c2)c1	female mouse	plasma	oral	3.75 mg/kg	single dose	Cmax	2780 ng/mL
COc1cc(C(=O)NC2CCN(C)CC2)c(F)cc1Nc1ncc(C(F)(F)F)c(Oc2cccc3c2C(=O)N(C)C3)n1	human	plasma	oral	100 mg	multiple doses, once daily, patients	Vd/F	284 L
CC(C)(C)c1ccc(O)c(CN(Cc2cc(C(C)(C)C)ccc2O)C2CCC(NC(N)=O)CC2)c1 (centres unmarked)	male C57BL/6 mouse	brain	oral	10 mg/kg	single dose	Cmax	550 ng/g
